Source: ChEMBL document CHEMBL5126596, “Design and synthesis of a novel non peptide CN-NFATc signaling inhibitor for tumor suppression in triple negative breast cancer” (Eur J Med Chem, 2022)
Active and inactive are the calls of the source. The rule behind the calls is not given here.

Experiments:
[1] = molecular target: T1, Nuclear factor of activated T-cells, cytoplasmic 1 (Homo sapiens) (UniProt O95644); experiment: Inhibition of NFATC activity in human PBMC cells assessed as reduction of IFN gamma gene expression preincubated for 2 hrs followed by ionomycin/phorbol 12-myristate 13-acetate stimulation and measured after 4 hrs byRT-PCR analysis; assay type: cell-based; settings: dose 2-50 µM, time 6.0 hrs, DDE = dose-dependent effect
T1 sequence (whole entry): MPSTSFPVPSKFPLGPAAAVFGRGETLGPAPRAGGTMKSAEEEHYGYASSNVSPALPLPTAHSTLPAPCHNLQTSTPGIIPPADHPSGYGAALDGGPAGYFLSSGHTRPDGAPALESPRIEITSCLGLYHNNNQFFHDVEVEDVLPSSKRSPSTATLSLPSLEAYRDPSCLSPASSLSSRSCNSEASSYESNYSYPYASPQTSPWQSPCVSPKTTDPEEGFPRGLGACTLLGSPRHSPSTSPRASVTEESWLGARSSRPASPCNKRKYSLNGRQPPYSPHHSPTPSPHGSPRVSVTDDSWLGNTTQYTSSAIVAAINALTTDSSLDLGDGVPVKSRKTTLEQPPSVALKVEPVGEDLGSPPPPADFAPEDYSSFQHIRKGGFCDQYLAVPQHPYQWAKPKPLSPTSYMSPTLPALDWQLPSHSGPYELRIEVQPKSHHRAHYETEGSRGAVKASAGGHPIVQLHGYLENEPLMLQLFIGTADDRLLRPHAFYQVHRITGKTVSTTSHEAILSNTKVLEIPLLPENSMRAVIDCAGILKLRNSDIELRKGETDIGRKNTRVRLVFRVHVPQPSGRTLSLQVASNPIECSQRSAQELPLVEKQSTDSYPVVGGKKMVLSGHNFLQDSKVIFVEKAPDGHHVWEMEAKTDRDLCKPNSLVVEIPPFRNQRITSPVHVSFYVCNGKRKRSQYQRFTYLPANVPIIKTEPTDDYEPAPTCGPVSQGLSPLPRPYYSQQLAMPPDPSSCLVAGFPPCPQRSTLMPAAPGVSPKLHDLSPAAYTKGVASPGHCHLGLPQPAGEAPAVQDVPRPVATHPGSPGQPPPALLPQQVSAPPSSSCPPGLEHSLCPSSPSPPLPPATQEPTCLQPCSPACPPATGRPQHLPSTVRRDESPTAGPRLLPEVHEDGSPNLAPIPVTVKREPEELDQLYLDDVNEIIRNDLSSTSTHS
Summary of the method: (§1)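 Isolated hPBMC treated with compound at 50, 10 and 2 μM for 2 h. Stimulated without washout with 1 μM ionomycin, 20 nM PMA and 10 mM CaCl₂ for 4 h. RNA extracted and 1 μg reverse-transcribed; qPCR run with UPL probes. Fold change by ΔΔCT. Mean ± SD of 3 independent experiments in triplicate.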

CD4+ve Th = experiment: Immunosuppressive activity in human CD4+ve Th cells assessed as inhibition of T cell proliferation […] by [3H]-thymidine incorporation based scintillation counter method; assay type: functional; settings: dose <= 10.0 µM, DDE = dose-dependent effect
[2] = molecular target: Protein phosphatase 3 catalytic subunit alpha (Homo sapiens) (UniProt Q08209); experiment: Displacement of carboxyfluorescein labelled NFATc2 derived PRIEIT peptide from human CNAalpha (2 to 347 residues) at 10 to 100 uM preincubated for 15 mins followed by CF-PRIEIT addition and measured after 15 mins by fluorescence polarization assay; settings: dose 10-100 µM, time 30.0 min
Summary of the method: (§2)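 FP competition assay: 10 µM human CNAα (residues 2–347) preincubated with compound for 15 min at rt. CF-tagged NFATc2 SPRIEIT peptide (10 nM) then added for a further 15 min. Read at excitation 485 nm / emission 535 nm. Triplicates from at least three independent experiments.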

[3] = Toxicity in BALB/c mouse assessed as clinical signs of abnormal constitution at 50 mg/kg, ip administered for 5 days and measured on day 7; assay type: organism-based; settings: in vivo, 168 h, time 7 day
Summary of the method: (§3)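 BALB/c mice given 50 mg/kg ip daily, Monday to Friday, and killed on day seven. Monitored for macroscopic clinical signs, behavior, weight loss and general health.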

[4] = Toxicity in BALB/c mouse assessed as loss of body weight at 50 mg/kg, ip administered for 5 days and measured on day 7; assay type: organism-based; settings: in vivo, 120 h, time 5 day; summary of the method: as §3
[5] = molecular target: T1, Nuclear factor of activated T-cells, cytoplasmic 1 (Homo sapiens); experiment: Inhibition of NFATC activity in human PBMC cells assessed as reduction of IL2 gene expression preincubated for 2 hrs followed by ionomycin/phorbol 12-myristate 13-acetate stimulation and measured after 4 hrs by RT-PCR analysis; assay type: cell-based; settings: dose 2-50 µM, time 6.0 hrs, DDE = dose-dependent effect; summary of the method: as §1
[6] = Toxicity in BALB/c mouse assessed as aberrant behavior at 50 mg/kg, ip administered for 5 days and measured on day 7; assay type: organism-based; settings: in vivo, 120 h, time 5 day; summary of the method: as §3
[7] = Toxicity in BALB/c mouse xenografted with mouse 4T1 cells assessed as effect on health conditions at 50 mg/kg, […]; assay type: organism-based; settings: in vivo, ip
[8] = molecular target: T1, Nuclear factor of activated T-cells, cytoplasmic 1 (Homo sapiens); experiment: Inhibition of NFATC activity in human CD4+ T cells assessed as reduction of IFN gamma secretion preincubated for 2 hrs followed by anti-CD3/CD28 stimulation and measured after 48 hrs by ELISA; assay type: cell-based; settings: CD4+ve Th
Summary of the method: (§4)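 Donor CD4⁺ T cells (1 × 10⁵/well) treated with 10 or 1 μM compound for 2 h. Compound left in place during activation with anti-CD3/CD28 beads (10 cells/bead). IL-2 and IFNγ measured by ELISA in supernatants after 48 h. Mean ± SEM.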

[9] = Toxicity in BALB/c mouse xenografted with mouse 4T1 cells assessed as effect on body weight at 50 mg/kg, […]; assay type: organism-based; settings: in vivo, ip
[10] = molecular target: T1, Nuclear factor of activated T-cells, cytoplasmic 1 (Homo sapiens); experiment: Inhibition of NFATC activity in HEK293T cells at 5 to 50 uM preincubated for 2 hrs followed by ionomycin/phorbol 12-myristate 13-acetate stimulation and measured after 4 hrs by luciferase reporter assay; assay type: cell-based; settings: dose 5-50 µM, time 6.0 hrs
Summary of the method: (§5)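 HEK 293T cells (7.5 × 10⁴/well) co-transfected by CaCl₂ method with 100 ng 3xNFAT-luc and 1 ng pRLnull as transfection control. At 24 h, compound added for 2 h, then stimulated with 1 µM ionomycin, PMA and CaCl₂ for 4 h (20 ng/ml PMA and 2 mM CaCl₂ per figure legend). Luciferase read from crude extracts, relative to stimulated no-compound control (100%). Single doses 50 and 5 μM; dose-response 0.1–50 μM. IC50 by nonlinear regression; 3 experiments in triplicate.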

4T1 [11] = experiment: Antitumor activity against mouse 4T1 cells xenografted in BALB/c mouse assessed as decrease in tumor weight at 50 mg/kg, ip measured after 15 days; settings: time 15.0 day
[12] = molecular target: T1, Nuclear factor of activated T-cells, cytoplasmic 1 (Homo sapiens); experiment: Inhibition of NFATC activity in human CD4+ T cells assessed as reduction of IL-2 secretion preincubated for 2 hrs followed by anti-CD3/CD28 stimulation and measured after 48 hrs by ELISA; assay type: cell-based; settings: CD4+ve Th; summary of the method: as §4
[13] = molecular target: T1, Nuclear factor of activated T-cells, cytoplasmic 1 (Homo sapiens); experiment: Inhibition of NFATC activity in HEK293T cells preincubated for 2 hrs followed by ionomycin/phorbol 12-myristate 13-acetate stimulation and measured after 4 hrs by luciferase reporter assay; assay type: cell-based; settings: dose 0.1-50 µM, time 6.0 hrs, DDE = dose-dependent effect; summary of the method: as §5
[14] = molecular target: Protein phosphatase 3 catalytic subunit alpha (Homo sapiens) (UniProt Q08209); experiment: Displacement of carboxyfluorescein labelled NFATc2 derived PRIEIT peptide from human CNAalpha (2 to 347 residues) at 10 uM preincubated for 15 mins followed by CF-PRIEIT addition and measured after 15 mins by fluorescence polarization assay; settings: time 30.0 min; summary of the method: as §2
[15] = molecular target: Protein phosphatase 3 catalytic subunit alpha (Homo sapiens) (UniProt Q08209); experiment: Displacement of carboxyfluorescein labelled NFATc2 derived PRIEIT peptide from human CNAalpha (2 to 347 residues) at 100 uM preincubated for 15 mins followed by CF-PRIEIT addition and measured after 15 mins by fluorescence polarization assay; settings: time 30.0 min; summary of the method: as §2
[16] = molecular target: T1, Nuclear factor of activated T-cells, cytoplasmic 1 (Homo sapiens); experiment: Inhibition of NFATC activity in HEK293T cells at 50 uM preincubated for 2 hrs followed by ionomycin/phorbol 12-myristate 13-acetate stimulation and measured after 4 hrs by luciferase reporter assay; assay type: cell-based; settings: time 6.0 hrs; summary of the method: as §5
4T1 [17] = experiment: Anti-angiogenesis activity against mouse 4T1 cells xenografted in BALB/c mouse at 50 mg/kg, ip measured after 15 days by anti-CD31 staining based immunohistochemistry analysis; assay type: functional, organism-based; settings: time 15.0 day
[18] = Toxicity in BALB/c mouse xenografted with mouse 4T1 cells assessed as effect on body weight at 5 mg/kg, […]; assay type: organism-based; settings: in vivo, ip, 120 h, time 5 day
4T1 [19] = experiment: Antitumor activity against mouse 4T1 cells xenografted in BALB/c mouse assessed as decrease in tumor weight at 50 mg/kg, ip measured after 15 days; assay type: functional, organism-based; settings: time 15.0 day
Summary of the method: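 Female BALB/c mice (8 weeks, 18–19 g) given 0.5 × 10⁶ 4T1 cells in 1:1 DMEM/Matrigel into the number four mammary fat pad. Treatment began at day 11, once tumors exceeded 100 mm³, with randomization to groups of 9–10. Dosing was ip, daily Monday to Friday, for 15 days with DMSO vehicle. Tumors were then excised and weighed; body weight and health were followed.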

[20] = Toxicity in BALB/c mouse xenografted with mouse 4T1 cells assessed as effect on health conditions at 5 mg/kg, […]; assay type: organism-based; settings: in vivo, ip, time 5 day
4T1 [21] = experiment: Anti-angiogenesis activity against mouse 4T1 cells xenografted in BALB/c mouse at 5 mg/kg, ip measured after 15 days by anti-CD31 staining based immunohistochemistry analysis; assay type: functional, organism-based; settings: time 15.0 day

SMILES: Cc1ccc(C(=O)NCC(=O)Nc2cc(S(=O)(=O)Nc3ccc(Cl)cc3)ccc2Cl)s1
- Activity [1]: Dde
- Activity (CD4+ve Th): Dde
- Activity [2]: Active
- Activity [3]: Non-Toxic
- Activity [4]: Non-Toxic
- Activity [5]: Dde
- Activity [6]: Non-Toxic
- Activity [7]: Non-Toxic
- inhibition [8]: Active
- Activity [9]: Non-Toxic
- inhibition [10]: 80%
- Activity (4T1 [11]): Active
- inhibition [12]: Active
- inhibition [13]: Dde

SMILES: CS(=O)(=O)NCc1cccc(NC(=O)Cc2ccsc2)c1
- Activity [14]: Active
- Activity [15]: Active
- inhibition [16]: 60%

SMILES: CCc1ccc(C(=O)NCC(=O)Nc2cccc(S(=O)(=O)NCC(=O)O)c2)cc1
- Activity [2]: Active
- inhibition [16]: 60%

SMILES: CS(=O)(=O)NCc1cccc(NC(=O)c2ccc3[nH]ccc3c2)c1
- Activity (4T1 [17]): Active
- Activity [1]: Dde
- Activity [14]: Active
- Activity (CD4+ve Th): Dde
- Activity [15]: Active
- Activity [2]: Active
- Activity [3]: Non-Toxic
- Activity [4]: Non-Toxic
- Activity [5]: Dde
- Activity [6]: Non-Toxic
- Activity [7]: Non-Toxic
- inhibition [8]: Active
- Activity [9]: Non-Toxic
- inhibition [10]: 80%
- Activity (4T1 [11]): Active
- inhibition [12]: Active
- inhibition [13]: Dde

SMILES: C=CC[C@@H]1/C=C(\C)C[C@H](C)C[C@H](OC)[C@H]2O[C@@](O)(C(=O)C(=O)N3CCCC[C@H]3C(=O)O[C@H](/C(C)=C/[C@@H]3CC[C@@H](O)[C@H](OC)C3)[C@H](C)[C@@H](O)CC1=O)[C@H](C)C[C@@H]2OC [TACROLIMUS ANHYDROUS]
- Activity [18]: Non-Toxic
- Activity (4T1 [19]): Active
- Activity [20]: Non-Toxic
- Activity (4T1 [21]): Active

SMILES: O=C(O)CNS(=O)(=O)c1cccc(NC(=O)CNC(=O)c2cnc3ccccc3c2)c1
- Activity [2]: Active
- inhibition [16]: 60%

SMILES: CNc1ccc(C(=O)NCC(=O)Nc2cccc(S(=O)(=O)NCC(=O)O)c2)cc1
- Activity [2]: Active
- inhibition [16]: 60%

SMILES: O=C(CNC(=O)c1ccc2[nH]ccc2c1)Nc1cccc(S(=O)(=O)N2CCCCC2)c1
- Activity [2]: Active
- inhibition [16]: 60%
- inhibition [13]: Dde

SMILES: O=C(O)CNS(=O)(=O)c1cccc(NC(=O)CNC(=O)c2csc3ccccc23)c1
- Activity [2]: Active
- inhibition [16]: 60%

SMILES: CS(=O)(=O)NCc1cccc(NC(=O)c2csc3ccccc23)c1
- Activity [1]: Dde
- Activity (CD4+ve Th): Dde
- Activity [15]: Active
- Activity [5]: Dde
- inhibition [8]: Active
- inhibition [10]: 80%
- inhibition [12]: Active
- inhibition [13]: Dde

SMILES: CCc1ccc(C(=O)Nc2cccc(CNS(C)(=O)=O)c2)cc1
- Activity [15]: Active
- inhibition [16]: 60%

SMILES: O=C(O)CNS(=O)(=O)c1cccc(NC(=O)CNC(=O)OCc2ccccc2)c1
- Activity [2]: Active
- inhibition [16]: 60%

SMILES: O=C(O)CNS(=O)(=O)c1cccc(NC(=O)CNC(=O)Cc2ccsc2)c1
- Activity [2]: Active
- inhibition [16]: 60%
